TRPC6 inh: inhibitors of mouse TRPC6 channel; Q61143; HEK293-TRPC6, membrane potential dye, ACh-evoked depolarization; hits give low values; B-score at 10 µM; 310,000 compounds, 1.1% hits; AID 2553;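 active means B-score under library mean minus 3 SD, initial fluorescence not abnormally high, positive integrated signal ratio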;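 further: B-score derived from integrated fluorescence ratio over the kinetic read; more negative B-score means stronger inhibition of depolarization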
TRPC4 agonist: activators of mouse TRPC4 channel. HEK293 TRPC4beta/mu-opioid, Fluo4 calcium fluorescence; hits give high values. B-score at 10 µM. 310,000 compounds, 0.49% hits. AID 2237;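 active means B-score above 5 SD of library B-scores, and initial fluorescence ratio not above library mean plus 5 SD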;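 further: positive B-score marks a calcium rise read as TRPC4 activation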
Target sequence (Q9QUQ5 whole entry, looked up): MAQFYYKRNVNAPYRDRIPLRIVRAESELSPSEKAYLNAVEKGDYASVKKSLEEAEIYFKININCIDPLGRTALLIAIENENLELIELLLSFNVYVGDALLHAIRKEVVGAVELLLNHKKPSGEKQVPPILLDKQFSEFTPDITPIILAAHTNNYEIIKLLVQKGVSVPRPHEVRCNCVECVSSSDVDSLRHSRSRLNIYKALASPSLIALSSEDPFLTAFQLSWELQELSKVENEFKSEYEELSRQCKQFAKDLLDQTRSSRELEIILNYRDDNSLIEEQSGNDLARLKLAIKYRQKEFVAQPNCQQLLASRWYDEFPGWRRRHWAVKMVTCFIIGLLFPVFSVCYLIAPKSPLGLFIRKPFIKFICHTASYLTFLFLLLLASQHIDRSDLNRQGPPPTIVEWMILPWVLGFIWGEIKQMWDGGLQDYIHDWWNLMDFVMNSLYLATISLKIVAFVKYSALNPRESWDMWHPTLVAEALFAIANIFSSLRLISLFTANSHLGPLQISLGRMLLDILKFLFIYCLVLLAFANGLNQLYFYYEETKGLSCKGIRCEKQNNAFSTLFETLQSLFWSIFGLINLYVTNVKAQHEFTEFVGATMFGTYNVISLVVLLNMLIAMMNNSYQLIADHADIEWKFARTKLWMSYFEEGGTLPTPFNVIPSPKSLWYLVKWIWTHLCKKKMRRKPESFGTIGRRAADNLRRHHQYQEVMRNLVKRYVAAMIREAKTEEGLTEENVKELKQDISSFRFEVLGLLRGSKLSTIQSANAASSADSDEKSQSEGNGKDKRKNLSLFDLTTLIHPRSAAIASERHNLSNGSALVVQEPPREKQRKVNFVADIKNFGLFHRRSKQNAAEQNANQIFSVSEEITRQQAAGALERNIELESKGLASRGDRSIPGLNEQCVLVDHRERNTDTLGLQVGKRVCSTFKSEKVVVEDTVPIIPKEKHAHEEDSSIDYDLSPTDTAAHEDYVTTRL
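Assay system: HEK293 stable line with TRPC4beta plus mu-opioid receptor. Times: dye 45 min RT, read 110 s. Measured by: kinetic Fluo4 calcium fluorescence. Measure: B score of integrated ratio. Controls: assay buffer as low control, maximal DAMGO as high control.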
TRPC4 inh: inhibitors of mouse TRPC4 channel. 300,000 compounds, 0.39% hits. B-score at 10 µM. Q9QUQ5. HEK293 TRPC4beta/mu-opioid, DAMGO-evoked Fluo4 calcium flux; hits give low values;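 active means B-score over 3 SD under the library average, no early fluorescence shift, positive overall ratio signal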
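Material: HEK293 cells with stable TRPC4beta plus mu-opioid receptor expression; probe or stimulus: DAMGO in two steps, submaximal then maximal; technique: Fluo4 calcium fluorescence by kinetic imaging, 5 s 1 Hz baseline; measure: integrated fluorescence ratio relative to baseline, converted to per-well B score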
TRPC6 act: activators of mouse TRPC6 channel; Q61143; HEK293-TRPC6 membrane potential dye fluorescence; hits give high values; B-score at 10 µM; 310,000 compounds, 0.13% hits;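 active means B-score of the integrated fluorescence ratio above library mean plus 3 SD, and starting fluorescence ratio within library mean plus 5 SD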;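 further: higher score means more depolarization so channel activation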
TRPC4 potent: allosterically enhances the mouse TRPC4 cation channel | Q9QUQ5 | HEK293 TRPC4beta/mu-opioid, DAMGO EC20, Fluo-4 Ca2+ flux; hits give high values | B-score at 10 µM | 310,000 compounds, 0.42% hits | AID 2227;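 active means B-score of calcium response area above 5 SD of library B-scores, with initial fluorescence ratio within 5 SD of library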;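 further: B-score of integrated fluorescence ratio over time as area under calcium response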
TRPC4 sel inh 2: mouse TRPC4 off-target activity of TRPC6 inhibitors, second screen | HEK293 TRPC4/MOR, membrane potential dye fluorescence; channel activated by saturating DAMGO dose | 920 compounds, 42% hits | inhibition, % at 10 µM | AID 2776 | shares compounds with TRPC6 inh;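 active means compounds whose fluorescence signal differed from control wells by over 3 SD, either direction, in both duplicate plates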
TRPC4 spec: selectivity of TRPC6 inhibitors: effect on mouse TRPC4; shares compounds with TRPC6 inh; HEK293 TRPC4/mu-opioid, membrane potential fluorescence; activity change, negative = inhibition, % at 10 µM; 920 compounds, 61% hits;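 active means rise or fall in signal beyond 3 SD of buffer-only wells in both replicate plates, either sign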;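 further: integrated kinetic ratio of fluorescence range over baseline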
HEK293 MPD ctr 2-1: second counter-screen for TRPC6 inhibitors: parental HEK293 cells | AID 2779 | 920 compounds, 31% hits | shares compounds with TRPC6 inh | parental HEK293 membrane potential dye fluorescence; maximal acetylcholine challenge after compound addition | signal change vs control, % at 10 µM;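 active means membrane potential signal moving either way by over 3 SD of the maximum-effect control, in both duplicate plates, meaning non-specific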
HEK293 MPD ctr-1: counter-screen for TRPC6 inhibitors: effect in parental HEK293 cells | shares compounds with TRPC6 inh | parental HEK293 membrane potential dye fluorescence | membrane potential signal change, % at 10 µM | 920 compounds, 60% hits;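 active means membrane potential signal shifting up or down by more than 3 SD of buffer-only wells, on both duplicate plates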
HEK293 MPD ctr-2: parental HEK293 nonspecific activity of TRPC6 modulators; shares compounds with TRPC6 inh; membrane potential dye fluorescence; membrane potential signal change, % at 10 µM; 2,400 compounds, 51% hits;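 active means membrane potential signal moves up or down beyond 5 SD from buffer-only wells, on both duplicate plates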
HEK293 MPD ctr 2-2: second counter-screen for TRPC6 modulators: effect in parental HEK293 cells; shares compounds with TRPC6 inh; membrane potential dye fluorescence; after compound, maximal acetylcholine stimulation; inhibition, % at 10 µM; 2,400 compounds, 14% hits;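 active means membrane potential signal drops by more than 5 SD from the mean control signal, in both duplicate plates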;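 further: plate controls were acetylcholine ECmax control wells for no effect and buffer only wells for full effect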
TRPC4/MOR mod: tests whether TRPC6 modulators also affect mouse TRPC4; shares compounds with TRPC6 inh; 2,400 compounds, 69% hits; HEK293 TRPC4/mu-opioid, membrane potential fluorescence; percent change from control (negative = decrease, positive = increase), % at 10 µM;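 active means membrane potential signal moved up or down beyond 5 SD of buffer control wells, in both duplicate plates, actives on both sides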;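 further: plate controls were assay buffer wells for no effect and DAMGO maximal-effect wells for full effect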
TRPC4 ctr inh 2: second selectivity test of TRPC6 modulators against mouse TRPC4; shares compounds with TRPC6 inh; HEK293 TRPC4/mu-opioid, membrane potential dye fluorescence; stimulated with maximal-effect DAMGO; inhibition, % at 10 µM; 2,400 compounds, 55% hits; AID 488928;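 active means drop in membrane potential signal beyond 5 SD of the control wells in both duplicate plates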;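 further: TRPC4 counter screen for TRPC6 hits run under conditions tuned for TRPC6 not TRPC4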
TRPC6 inh conf: mouse TRPC6 inhibitor confirmation | shares compounds with TRPC6 inh | HEK293-TRPC6, membrane potential dye, ACh-evoked depolarization | inhibition, % at 10 µM | 3,300 compounds, 43% hits;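 active means fluorescence ratio falls more than 5 SD below the full-stimulation control mean, in both duplicate runs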;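 further: integrated fluorescence ratio of peak minus minimum over baseline after agonist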
TRPC6 act confirm: mouse TRPC6 activator confirmation; shares compounds with TRPC6 inh; HEK293-TRPC6 membrane potential dye fluorescence, FDSS; activation, % at 10 µM; 2,800 compounds, 11% hits;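 active means ratio signal rise beyond 5 SD above unstimulated control wells' mean, seen in both duplicate runs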;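 further: plate controls were buffer EC0 wells for no effect and acetylcholine ECmax response for full effect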
* marks the source's active call; other numbers are inactive results; i = inactive; . = no result shown. Compounds with a hit are over-represented: about 2.3% of the library has one in this group of screens.

SMILES	TRPC6 inh	TRPC4 agonist	TRPC4 inh	TRPC6 act	TRPC4 potent	HEK293 MPD ctr-2	HEK293 MPD ctr 2-2	TRPC4/MOR mod	TRPC4 ctr inh 2	TRPC6 inh conf	TRPC6 act confirm	others
COc1ccccc1N1CCc2c(C)nc3c(OC)cccc3c21	-6.5*	i	-6*	i	i	-114.5%*	i	-19.0%*	58.5%*	46.5%*	i
CN1CCN(/N=C/c2nc(-c3ccc(Cl)cc3)n3ccccc23)CC1	-5.27*	i	i	i	i	-164.5%*	i	-35.5%*	40.5%*	i	i
Cc1occc1C(=O)N/N=C/c1ccccc1[N+](=O)[O-]	i	i	i	i	i	.	.	.	.	.	.
Cc1ccc2cccnc2c1N	i	i	i	i	i	.	.	.	.	.	.
O=C(NC1CCCC1)c1noc2c1CCCCC2	-7.99*	i	i	i	i	.	.	.	.	i	i	TRPC4 sel inh 2=i;TRPC4 spec=i;HEK293 MPD ctr 2-1=i;HEK293 MPD ctr-1=i
O=[N+]([O-])c1cccc(-c2cc3cccc[n+]3cc2-c2cccc([N+](=O)[O-])c2)c1	-10.2*	i	i	i	i	-395.0%*	i	-73.5%*	69.5%*	56.5%*	i
CCCN(CCC)CC(O)Cn1cc(/C=C/C(=O)c2cccs2)c2ccccc21 (stereo not drawn)	-10.6*	i	i	i	i	.	.	.	.	i	i	TRPC4 sel inh 2=24.0%*;TRPC4 spec=9.6%*;HEK293 MPD ctr 2-1=i;HEK293 MPD ctr-1=16.5%*
NC(=O)CC(NC(=O)c1ccccc1)c1ccc(NCc2ccccn2)c([N+](=O)[O-])c1 (stereo not drawn)	i	i	i	i	i	.	.	.	.	.	.
Cc1nnc(NC(=O)c2c(-c3ccccc3Cl)noc2C)s1	i	i	i	i	i	.	.	.	.	.	.
O=C(NCCCN1CCOCC1)c1ccc2c(c1)N(Cc1cccc(Cl)c1)C(=O)CS2	-4.99*	i	i	i	i	664.0%*	160.5%*	133.0%*	41.0%*	93.0%*	.
CN1CCN(c2nc(N3CCN(CCO)CC3)nc3ccccc23)CC1	-7.09*	i	i	i	i	-453.0%*	83.5%*	-71.5%*	72.0%*	79.5%*	i
CCN(CC)CCCCN1c2ccccc2Sc2ccccc21	-6.5*	i	i	i	i	i	i	i	69.0%*	48.5%*	i
CCS(=O)(=O)N1CCC(C(=O)Oc2ccc(Cl)cc2)CC1	i	i	i	i	i	.	.	.	.	.	.
CC(=O)Nc1ccc(NC(=O)CCC(=O)OCC(=O)c2ccc(F)cc2)cc1	i	i	i	i	i	.	.	.	.	.	.
